Source: PubChem BioAssay (Sanford-Burnham Center for Chemical Genomics)
Diaph act CS – compounds boosting diaphorase resazurin reduction – biochemical, uHTS, resorufin fluorescence, counter-screen for diaphorase-coupled primary assays, primary screen. activation factor at 20 µM. Diaphorase/resazurin coupled assay, 16 min; active compounds read high; 1 = vehicle wells, 0 = NADH-free wells. hit rate 0.005% among 190,000;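 active means diaphorase activity raised at least twofold by the compound at 20 µM; inactive means activation factor below 2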
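Material: purified diaphorase enzyme from Clostridium kluyveri; Also added: 0.114 mM NADH and 0.1 mM resazurin, final amounts; Doses: single compound dose of 20 µM, 1% DMSO final; Times: 16 min enzyme reaction, ambient temperature; Detection: resorufin fluorescence, excitation 544 nm, emission 590 nm; Measure: increased resorufin signal from activators or reducing compounds.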
HKDC1 inh – HKDC1 hexokinase inhibitors, primary screen, biochemical, fluorescence, uHTS; inhibition, % at 20 µM; AID 493160, 2011; Q2TB90; hit rate 0.16% among 340,000; recombinant HKDC1, G6PDH/diaphorase resazurin coupled fluorescence;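 active means inhibition above about 35% when tested at 20 µM, limit read from the data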;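 further: plate controls were DMSO wells with enzyme for no effect and DMSO wells lacking enzyme for full effect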
Target sequence (Q2TB90 whole entry, looked up): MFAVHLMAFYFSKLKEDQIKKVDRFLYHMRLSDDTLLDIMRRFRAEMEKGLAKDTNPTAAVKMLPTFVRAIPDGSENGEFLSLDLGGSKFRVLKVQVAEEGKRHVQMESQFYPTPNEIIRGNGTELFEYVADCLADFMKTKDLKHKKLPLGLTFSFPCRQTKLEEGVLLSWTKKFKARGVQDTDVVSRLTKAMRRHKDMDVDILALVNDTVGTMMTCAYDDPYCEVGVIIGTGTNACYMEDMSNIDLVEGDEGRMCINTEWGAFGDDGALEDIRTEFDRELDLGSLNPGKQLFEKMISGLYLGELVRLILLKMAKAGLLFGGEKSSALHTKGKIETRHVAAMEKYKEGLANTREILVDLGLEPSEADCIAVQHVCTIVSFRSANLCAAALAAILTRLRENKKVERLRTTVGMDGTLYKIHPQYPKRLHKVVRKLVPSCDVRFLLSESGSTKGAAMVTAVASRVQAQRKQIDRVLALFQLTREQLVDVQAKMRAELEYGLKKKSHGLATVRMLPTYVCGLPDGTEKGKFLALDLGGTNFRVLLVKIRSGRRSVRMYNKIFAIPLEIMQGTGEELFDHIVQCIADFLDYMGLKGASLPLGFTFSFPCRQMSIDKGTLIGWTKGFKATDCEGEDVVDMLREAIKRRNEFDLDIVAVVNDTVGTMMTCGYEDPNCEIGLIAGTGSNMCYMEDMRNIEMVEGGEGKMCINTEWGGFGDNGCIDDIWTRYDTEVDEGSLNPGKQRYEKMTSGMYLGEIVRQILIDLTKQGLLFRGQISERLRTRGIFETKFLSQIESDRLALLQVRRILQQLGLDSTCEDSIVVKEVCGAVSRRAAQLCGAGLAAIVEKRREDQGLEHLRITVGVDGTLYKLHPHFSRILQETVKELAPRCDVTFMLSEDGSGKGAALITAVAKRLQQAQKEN
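Material: recombinant HKDC1 hexokinase; Amount: HKDC1 at 5 µg/mL; Medium: Tris pH 8.0 buffer with MgCl2, Tween-20, BSA, BME; Schedule: 90 min reaction incubation at room temperature, dark; Technique: coupled resazurin fluorescence, excitation 525 nm, emission 613 nm.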
G6PDH CS – L. mesenteroides G6PDH inhibitors, counter-screen for G6PDH-coupled screening assays, biochemical, Leuconostoc mesenteroides enzyme; glucose-6-phosphate dehydrogenase [Leuconostoc mesenteroides]; AID 1020, 2008; hit rate 0.12% among 200,000; inhibition, % at 5 µM; Purified L. mesenteroides G6PDH, diaphorase/resazurin coupled fluorescence, 45 min; in the data active means inhibition above about 50%
PfG6PD inh – PfG6PD enzyme inhibitors, primary screen, biochemical, fluorescence intensity, uHTS. PfGluPho enzyme, NADPH resazurin-diaphorase fluorescence. glucose-6-phosphate dehydrogenase-6-phosphogluconolactonase (Plasmodium falciparum 3D7). AID 504690, 2011. hit rate 0.78% among 350,000. inhibition, % at 20 µM;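 active means inhibition reaching at least a set limit at 20 µM in the primary screen, cut at about 59% in these data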;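 further: 0% = DMSO wells with substrate and 100% = DMSO wells lacking glucose-6-phosphate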
Diaph inh CS – diaphorase inhibitors and chemical oxidizers, primary screen, counter-screen for diaphorase-coupled primary assays, biochemical, uHTS, resorufin fluorescence. hit rate 0.69% among 190,000. AID 1217, 2008. inhibition, % at 20 µM. diaphorase resazurin-to-resorufin fluorescence, NADH, 16 min; bacterial (C. kluyveri) enzyme, not human;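 active means primary screen inhibition at 20 µM above a set limit, cut at about 50% in these data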;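 further: plate controls were DMSO with full reaction for no effect and wells lacking NADH for full effect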
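Assay system – diaphorase enzyme from Clostridium kluyveri · Amount – diaphorase 0.14 U/mL (working solution) · Times – reaction incubation of 16 min at room temperature · Controls – No-NADH positive control and DMSO neutral control · Signal – resorufin fluorescence 544/590 nm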
* hit, by the source's call; nt = no result given. In the library only some 1.3% were active in any assay of this set; here they are far more common.

SMILES	Diaph act CS	HKDC1 inh	G6PDH CS	PfG6PD inh	Diaph inh CS
COc1ccc(-c2ccc(C(=O)O)o2)c([N+](=O)[O-])c1	0.3	-3	17	13	69*
CC1CC(C)CN(S(=O)(=O)c2ccc(C(=O)N3CCN(c4ccccc4)CC3)cc2)C1 (centres undefined)	0.9	2	4	3	13
Cc1ccc(C2C(C#N)=C(N)SC(N)=C2C#N)o1	0.3	nt	21	nt	66*
COC(=O)C(C(=O)OC)c1ncccc1[N+](=O)[O-]	nt	-1	nt	-6	nt
Nc1ccc(C2=Nc3cccc4cccc(c34)N2)cc1	1	-1	22	18	1
CCOc1cc([N+](=O)[O-])cc(/C=C2/NC(=O)N(Cc3ccccc3F)C2=O)c1O	0.4	9	7	-9	56*
Cc1cccc(N2CSC3=C(C#N)C(c4ccc(C)o4)CC(=O)N3C2)c1 (centres undefined)	0.4	nt	12	nt	64*
CSc1nc(N(CCO)CCO)c2sc3nc(-c4ccco4)c4c(c3c2n1)CCC4	0.5	37*	7	40	54*
O=C(CCl)N(C1CCCC1)C1CCS(=O)(=O)C1 (centres undefined)	nt	-7	nt	-5	nt
c1ccc2nc3c(nc2c1)c1ccccc1n3CCN1CCOCC1	0.8	-1	-20	33	16
CCCC[n+]1ccn(C2=C([O-])c3ccccc3C(=O)/C2=N\S(=O)(=O)c2ccccc2)c1	0.9	-9	56*	10	12
CC(=O)N1CCN(C(=S)c2ccc(-c3ccc(Cl)cc3)o2)CC1	0.7	-6	0	62*	26
Cc1nc2c(c(=O)n1CCC1=CCCCC1)c1nc3ccccc3nc1n2/N=C/c1ccco1	0.3	17	1	26	70*
COc1ccc(C(=O)NC2CCSc3ccccc32)cc1 (centres undefined)	nt	-7	nt	18	nt
O=c1cc(-c2ccc(O)c(O)c2)oc2cc(O)c(C3OC(CO)C(O)C(O)C3O)c(O)c12 (centres undefined)	0.4	0	36	12	60*
Cc1ccc(N)c2c1OCCC2=O	0.4	-2	10	0	57*
NNC(=O)CNc1ccccc1Cl	0.5	-3	3	-9	54*
COc1ccc(C(=O)OCC2CC(c3ccccc3)=NO2)cc1OC (centres undefined)	1	-3	9	-5	-5
Cc1ccc(C)c2[nH]c(=O)c(CCNC(=O)c3cc4ccccc4o3)cc12	0.8	2	-21	10	25
CCC1(C)Cc2sc3c(=O)[nH]c(=S)[nH]c3c2CO1 (centres undefined)	0.2	1	9	-10	84*
COC(=O)c1c(C)nc2ccccc2c1C(=O)O	0.9	-6	9	6	11
CCCN(CC(=O)Nc1ccc(F)c(F)c1F)C(=O)CN1C(=O)NC2(CCCCC2)C1=O	nt	-5	nt	8	nt
Cc1cc(C)c(S(=O)(=O)/N=C2/C=C(Sc3ncn[nH]3)C(=O)c3ccccc32)cc1C	0.5	64*	51*	109*	50
COc1ccc(NC(=S)Nc2ccc3nccnc3c2)cc1	0.3	7	15	39	65*
CCCCNC(=O)[C@H]1C[C@H]1[C@@H](O)[C@H](CO)NC(=O)[C@H](CC(C)C)NC(=O)OC(C)(C)C	nt	-8	nt	17	nt
SMILES	Diaph act CS	HKDC1 inh	G6PDH CS	PfG6PD inh	Diaph inh CS
COc1ccc(CN2CCN(C(=O)c3ccc4nc(N5CCOCC5)sc4c3)CC2)c(OC)c1OC	0.9	-3	8	-10	14
COc1ccc(NC(=O)C2CCCN(C)C2)cc1OCC(C)C (centres undefined)	1	-2	9	3	2
CCOC(=O)c1cc2c(=O)n3ccccc3nc2n(C(C)C)c1=NC(=O)c1ccncc1	0.3	2	-9	22	65*
COc1ccc(C(=O)Nc2nnc(S(=O)(=O)N3CCC(C)CC3)s2)cc1OC	nt	-3	nt	-12	nt
CN(C)S(=O)(=O)Oc1ccccc1C(=O)Nc1ccc(F)cc1	1	-5	3	-3	2
O=C(CCc1nnc(CCCc2ccccc2)o1)NCC(F)(F)F	0.5	-9	10	-3	50*
COc1ccc(N=c2oc3c(OC)cccc3cc2C(=O)NCc2ccco2)cc1OC	1	18	1	6	2
COc1cccc2c1NC(C(=O)O)C1CC=CC21 (centres undefined)	0.1	12	12	11	93*
Cc1nc2ccc(NC(=S)NC3CC3)cc2nc1C	0.8	-8	17	3	20
O=C(OCc1ccccc1)c1ccc(NCc2cc(O)ccc2O)cc1	nt	11	nt	42	nt
COc1ccc2cc(C(c3nnnn3C(C)(C)C)N3CCc4ccccc4C3)c(=O)[nH]c2c1 (centres undefined)	0.5	nt	-22	nt	52*
Cc1ccc(S(=O)(=O)NNc2ccccc2)c(C)c1	1	-12	8	83*	3
CCOc1cc2c(C#N)c(N3CCOCC3)nc(N)c2c(N)n1	0.4	6	18	-10	64*
COc1ccc(N(CC(=O)NCCSc2ccccc2)S(=O)(=O)c2ccccc2)cc1	nt	2	nt	0	nt
O=C1CCC(CCC(=O)N2CCCC(C(=O)c3cccc(C(F)(F)F)c3)C2)=NN1 (centres undefined)	1	7	6	-18	-1
O=C1N=C(N2CCN(c3ccccc3)CC2)S/C1=C/c1cccs1	0.8	-2	-2	8	19
CC(=O)c1c(N2CCN(c3cccc(Cl)c3)CC2)nc(=S)n(-c2ccccc2)c1C	0.4	1	-4	22	61*
O=C(N/N=C/c1ccco1)c1cccc(N2CCCC2=O)c1	0.9	-11	-11	-1	14
Cc1ccc(S(=O)(=O)C2(C(=O)N3CCN(c4cc(C)ccc4C)CC3)CC2)cc1	0.7	-6	4	15	26
CCOc1c(O)ccc(/C=C2\SC(=S)NC2=O)c1[N+](=O)[O-]	0.5	-14	16	30	54*
O=C(Nc1ccc(S(=O)(=O)N2CCCC2)cc1)c1cccnc1	1	-2	5	-2	0
Cc1ccccc1NC(=O)CN1C(=O)S/C(=C\c2ccc(-c3cc(C(=O)O)ccc3C)o2)C1=O	0.3	20	10	7	67*
CC(C)C(=O)Nc1ccc(C(=O)N/N=C/C2CC3C=CC2C3)cc1 (centres undefined)	0.9	-3	9	-4	11
